Source: PubChem
Sampled rows, rich in hits. Any-hit rate of the full collection: about 4.6%.
OX1R antag-1 = antagonists of human orexin 1 receptor (OX1R); O43613; OX1R-expressing cells, FRET antagonist read-out; inhibition, % at 6.6 µM; 330,000 tested, 1.8% active; in the data active = inhibition mostly above about 38%, no sharp cut-off; inactive = mostly below about 40%
TAAR1 antag = antagonists of human TAAR1; inhibition, % at 3 µM; 360,000 tested, 1.5% active; AID 624466; CHO RD-HGA16 TAAR1, Fluo-8 calcium fluorescence, antagonist;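 active = inhibition above a per-plate cutoff, the mean inhibition of test compounds on that plate plus 3 SD, cut at about 49% in these data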
Target sequence (Q96RJ0 whole entry, looked up): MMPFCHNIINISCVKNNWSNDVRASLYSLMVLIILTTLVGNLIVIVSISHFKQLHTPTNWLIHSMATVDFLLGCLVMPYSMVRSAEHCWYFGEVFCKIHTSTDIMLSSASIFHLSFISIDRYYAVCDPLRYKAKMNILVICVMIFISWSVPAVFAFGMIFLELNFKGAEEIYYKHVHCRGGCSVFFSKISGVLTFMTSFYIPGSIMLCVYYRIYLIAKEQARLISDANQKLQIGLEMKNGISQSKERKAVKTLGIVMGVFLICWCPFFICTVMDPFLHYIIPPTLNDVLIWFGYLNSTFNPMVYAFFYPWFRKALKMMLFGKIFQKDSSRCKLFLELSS
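test system = CHO RD-HGA16 cells bearing hTAAR1 | replication = singlicate | controls = DMSO-only wells and EC80 β-PEA-stimulated wells | reagent = EC80 β-phenethylamine stimulus | read-out basis = percent inhibition of PEA-evoked calcium signal, max/basal emission ratio | schedule = seeding 17-24 h prior, 75-min 37 °C, 30-min RT dye loading | signal = kinetic Fluo-8 calcium fluorescence measurement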
GPR7 antag = antagonists of human GPR7 (neuropeptides B/W receptor 1); P48145; GPR7-expressing cells, fluorescence antagonist assay; inhibition, % at 4.4 µM; 290,000 tested, 1.1% active; in the data active = inhibition above about 16%, passing the limit was not always enough;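 note: cells stimulated with the agonist NPW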
Target sequence (P48145 whole entry, looked up): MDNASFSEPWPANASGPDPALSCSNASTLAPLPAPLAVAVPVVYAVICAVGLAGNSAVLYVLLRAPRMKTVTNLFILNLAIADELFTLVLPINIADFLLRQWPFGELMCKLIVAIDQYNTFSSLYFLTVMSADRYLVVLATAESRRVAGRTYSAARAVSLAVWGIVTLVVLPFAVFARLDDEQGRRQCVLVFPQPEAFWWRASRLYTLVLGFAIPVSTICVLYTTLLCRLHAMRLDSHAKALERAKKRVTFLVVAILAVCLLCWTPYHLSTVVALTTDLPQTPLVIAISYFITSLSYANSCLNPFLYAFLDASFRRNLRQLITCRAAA
TAAR1 agonist = human TAAR1 agonism; AID 624467; Q96RJ0; activation, % at 3 µM; CHO RD-HGA16 TAAR1, Fluo-8 calcium fluorescence; vehicle wells 0%, saturating PEA agonist 100%; 360,000 tested, 0.99% active;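 active = activation above the mean activation of all test compounds in the run plus 3 SD, cut at about 38% in these data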
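System: CHO-derived RD-HGA16 cells with stable Gα16 and human TAAR1 / Times: 17-24 h plating, Fluo-8 75 min 37 °C, 30 min RT / Technique: calcium-sensitive Fluo-8 signal, excitation 470-495, emission 515-575 nm / Measure: % activation relative to PEA EC100 response / Benchmarks: DMSO and PEA EC100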
CHO parental Ca = counter-screen: ATP calcium response change in parental CHO cells; parental CHO-K1, ATP-induced calcium, Fluo-8 fluorescence; 330,000 tested, 0.63% active; AID 463079; inhibition, % at 5.6 µM;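 active = inhibition above that plate's mean sample inhibition plus 3 SD, cut at about 26% in these data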
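Assay system – parental CHO cells · Reagent – ATP stimulus · Detection – intracellular calcium via Fluo-8 no-wash fluorescent dye · Evaluation – percent inhibition of ATP-evoked calcium rise, normalized to controls · Controls – ATP wells versus no-ATP DMSO wells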
OX1R antag-2 = human HCRTR1 antagonism; O43613; CHO/OX1R cells, Fluo-8 calcium fluorescence, orexin A; inhibition, % at 5 µM; 330,000 tested, 0.43% active; AID 434989;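 active = inhibition above its plate's threshold, mean inhibition of all tested compounds on the plate plus 3 SD, cut at about 37% in these data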
Large screens that a line does not name were inactive.

Cc1ccc(-c2noc(CSc3nnnn3C3CCCCC3)n2)cc1	CHO parental Ca 37.9
CC(=O)Nc1ccc(S(=O)(=O)N(Cc2cccnc2)Cc2cc3ccccc3[nH]c2=O)cc1	TAAR1 antag 60.8
CCN(CC)c1ccc(/C=C/c2cccc[n+]2C)c(OC)c1	CHO parental Ca 36
CCOCCCNC(=O)/C(C#N)=C/c1ccc(Cl)c([N+](=O)[O-])c1	none
CC1(Cc2cc(Cl)ccc2C(F)(F)F)C(=O)Nc2cc(-c3ccccc3Cl)ccc21 (configuration not stated)	none (no result: OX1R antag-1, GPR7 antag, CHO parental Ca, OX1R antag-2)
COCCC(=O)N1CCC(Oc2ccc(C(=O)N(C)C(C)c3ccon3)cc2)CC1 (configuration not stated)	none
COc1ccc2c(c1)c1nnc(SC)nc1n2C	OX1R antag-1 48
COC(=O)[C@H](Cc1ccccc1)NC(=O)NC(C)CCc1ccccc1 (some centres not stated)	TAAR1 agonist 45
CC1CC(C)CN(S(=O)(=O)c2cc3c4c(c2)C(C)C(=O)N4CCC3)C1 (configuration not stated)	none
CCC(CC)c1nnc(NC(=O)C2CSC3(C)CCC(=O)N23)s1 (configuration not stated)	none (no result: GPR7 antag)
CCCCCN(C(=O)CCC(=O)OCC(=O)N(C)Cc1ccc(C)cc1)c1c(N)n(CCCC)c(=O)[nH]c1=O	none
CN(C)c1ncnc2c1ncn2[C@H]1CN(Cc2ccccc2)C[C@@H](CO)O1	none (no result: OX1R antag-1, GPR7 antag, CHO parental Ca, OX1R antag-2)
Cc1ccc(-c2ccc(=O)n(Cc3ccc(F)cc3)n2)cc1	none
COc1cc(OC)cc(C(=O)NCC(=O)N2CCC(C)CC2)c1	none
CCN1CCN(c2cc(N3CCN(C(=O)c4ccco4)CC3)c3c4c(onc24)-c2ccccc2C3=O)CC1	OX1R antag-1 69 (no result: TAAR1 antag, TAAR1 agonist)
O=C(CNC(=O)c1cccs1)c1ccc([N+](=O)[O-])cc1	OX1R antag-1 59.2
CCOC(=O)C(=CNNc1ccccc1)C(=O)OCC	none
Cc1ccc(Nc2nc(-c3cccnc3)cs2)cc1C	OX1R antag-1 58
CCOCCCNC(=O)/C(C#N)=C/c1cc(OC)c(O)c([N+](=O)[O-])c1	OX1R antag-1 42
CC(C)C(NS(=O)(=O)c1cccc2nsnc12)C(=O)NC1CCCCC1C (configuration not stated)	OX1R antag-1 45.7 (no result: TAAR1 antag, TAAR1 agonist)
O=c1cc(O)c(-c2ccccc2)c(Cl)[nH]1	none
COc1cccc(C(O)c2nc(-c3cc4ccccc4o3)cs2)c1 (configuration not stated)	none (no result: OX1R antag-1, GPR7 antag, CHO parental Ca, OX1R antag-2)
O=C(NCc1ccco1)c1cccn2c(=O)c3sccc3nc12	OX1R antag-1 42
NC(=O)c1ccc(N2CCN(S(=O)(=O)c3ccccc3)CC2)c([N+](=O)[O-])c1	none
NC(=O)c1ccc[n+](CC(=O)Nc2ccccc2C(=O)O)c1	none
COc1ccccc1CN1C(=O)[C@@H]2Cc3c([nH]c4ccccc34)C(C)(C)N2C1=O	none (no result: GPR7 antag)
Cc1cc(=O)nc2c3ccccc3n(CC(=O)NCCCN3CCCCC3C)n12 (configuration not stated)	none
CCc1cc(=O)oc2cc(C)cc(OC(C)C(=O)NC3CCN(Cc4ccccc4)CC3)c12 (configuration not stated)	none
CC(C)(C)OC(=O)NCc1ccc(CNC(=O)c2[nH]cnc2C(=O)N[C@@H](Cc2ccccc2)C(=O)OCc2ccccc2)cc1	none
CNC(CC(C)C)C(=O)NC1C(=O)NC(CC(N)=O)C(=O)NC2C(=O)NC3C(=O)NC(C(=O)NC(C(=O)O)c4cc(O)cc(O)c4-c4cc3ccc4O)C(O)c3ccc(c(Cl)c3)Oc3cc2cc(c3OC2OC(CO)C(O)C(O)C2OC2CC(C)(N)C(O)C(C)O2)Oc2ccc(cc2Cl)C1O (configuration not stated)	none (no result: GPR7 antag)
CCCCn1c(NC(=O)c2ccccc2Cl)c(C#N)c2nc3ccccc3nc21	OX1R antag-1 59
NS(=O)(=O)c1ccc(NC(=O)COC(=O)CCNC(=O)NC23CC4CC(CC(C4)C2)C3)cc1	GPR7 antag 17
O=C(CSc1nnc2ccc(-c3ccncc3)nn12)Nc1ccc(F)cc1	OX1R antag-1 61.3 (no result: GPR7 antag)
CC(=NNc1nc2ccccc2s1)c1ccncn1	TAAR1 antag 63.6 (no result: OX1R antag-1, GPR7 antag, CHO parental Ca, OX1R antag-2)
O=C1C=C(N(CCO)Cc2ccccc2)c2ccccc2C1=O	none (no result: OX1R antag-1, TAAR1 antag, TAAR1 agonist, CHO parental Ca, OX1R antag-2)
CCN(CC(=O)NCc1cccs1)C(=O)/C=C/c1ccc(F)cc1	none (no result: OX1R antag-1, GPR7 antag, CHO parental Ca, OX1R antag-2)
Cc1c(C(=O)NNC(=O)c2ccccc2O)oc2ccc(Br)cc12	CHO parental Ca 64 (no result: GPR7 antag)
O=C(CN1C(=O)c2cccc([N+](=O)[O-])c2C1=O)N1CCN(S(=O)(=O)c2ccccc2)CC1	OX1R antag-1 33.7 (no result: GPR7 antag)
CCOC(=O)Cc1csc(NC(=O)c2ccc([N+](=O)[O-])cc2[N+](=O)[O-])n1	none
Cc1nc(N2CCN(c3ccccn3)CC2)c2c(C)c(C(=O)Nc3ccc(Cl)cc3)sc2n1	none
O=C(Nc1ccccc1)N(CCCN1CCOCC1)Cc1cccs1	none
Cc1ccc(OCC(O)CNC2CCCC2)c(C)c1 (configuration not stated)	none (no result: OX1R antag-1, CHO parental Ca, OX1R antag-2)
N/C(=N\c1nc2ccccc2o1)NC(=O)/C=C/c1ccccc1	OX1R antag-1 40.2
CC(=O)Nc1ccc(S(=O)(=O)NNC(=O)C2CCCCC2)cc1	none
Cc1ccc(S(=O)(=O)/N=C2/NC(=O)/C(=C\c3ccco3)S2)cc1	none
Cc1nn(C)c(C)c1CN(Cc1nc(CCC(C)C)no1)C(C)C	CHO parental Ca 41
CCCN1CCC(NCc2cn(C)nc2-c2ccc(Oc3ccccc3)cc2)CC1	none
CCOc1ccc(N(Cc2cc3cc(OC)ccc3[nH]c2=O)S(C)(=O)=O)cc1	none
COc1ccccc1CNC(=O)C(NS(=O)(=O)c1cccc2nsnc12)C(C)C (configuration not stated)	OX1R antag-1 76.2
Cc1cc(NCc2ccccc2)n2ncnc2n1	none
CCC(COC)Oc1cc(NCc2ccccc2)c2ncn(C(C)C)c2c1 (configuration not stated)	OX1R antag-1 35 (no result: GPR7 antag)
COc1ccc(Cl)cc1C(=O)NNC(=S)NC(=O)c1cc(-c2ccc(Cl)cc2)nc2ccccc12	TAAR1 agonist 37.5
COc1ccc(Cc2cc(NCc3ccccc3)c3ncn(C(C)C)c3c2)cc1	TAAR1 agonist 38 (no result: GPR7 antag)
COc1ccccc1CNC(=O)CN(c1ccc(C)cc1)S(=O)(=O)c1c(C)noc1C	OX1R antag-1 71.0
COc1ccccc1CN(Cc1cc2cc(C)ccc2[nH]c1=O)Cc1nnnn1Cc1ccco1	OX1R antag-1 72
CC1(c2ccccc2Cl)NC(=O)N(CC(=O)Nc2ccccc2OC(F)F)C1=O (configuration not stated)	OX1R antag-1 43
COc1ccc(Cn2nnnc2CN(Cc2cc3ccc(C)cc3[nH]c2=O)C2CCCC2)cc1	OX1R antag-1 43.2
CC(=O)C[C@@H]1OC[C@H](Cc2ccccc2)N1S(=O)(=O)c1ccc(C)cc1	none (no result: OX1R antag-1, GPR7 antag, CHO parental Ca, OX1R antag-2)
COc1cc(/C=C2\SC(=S)N(Nc3ncc(C(F)(F)F)cc3Cl)C2=O)ccc1O	TAAR1 antag 65.7, TAAR1 agonist 52.3, CHO parental Ca 39.7, OX1R antag-2 48.6
COc1ccccc1N(CC(=O)NCCSCc1ccco1)S(=O)(=O)c1ccccc1	OX1R antag-1 50.9
CC(C)(C)c1cc(C(=O)N/N=C/c2ccccn2)n[nH]1	none
O=C(COc1ccccc1C(=O)O)Nc1nc2ccc([N+](=O)[O-])cc2s1	OX1R antag-1 59, CHO parental Ca 42
